Measured values: ChEMBL document CHEMBL1127668, “Antagonist, partial agonist, and full agonist imidazo[1,5-a]quinoxaline amides and carbamates acting through the GABAA/benzodiazepine receptor” (J Med Chem, 1994)
“And” between values parts separate entries of the source, which are not always exact repeats. Equal entries are not always repeated.

Assays:
[1] = target: GABA-A receptor; anion channel; assay: Displacement of [3H]- flunitrazepam from rat GABA-A benzodiazepine receptor; type: protein-complex assay
[2] = Displacement of [3H]flunitrazepam from alpha-1-beta-2-gamma-2 GABA-A receptor subunits expressed in Sf9 cell membranes; set-up: species or system Rattus norvegicus
Outline: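 Sf-9 membranes from cells infected with baculovirus carrying α1, β2 and γ2 cDNAs, harvested 60 h postinfection. Assay in normal saline with 6 nM [3H]flunitrazepam, 50 µg membrane protein and six test concentrations; 60 min at 4 °C; glass-fiber filtration, four cold washes, scintillation counting.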

[3] = Displacement of [3H]-Ro- 15-4513 from alpha-1-beta-2-gamma-2 GABA-A receptor subunits expressed in Sf9 cell membranes; set-up: species or system Rattus norvegicus
[4] = target: T1, GABA-A receptor; anion channel (Rattus norvegicus) (UniProt O09028+P15431+P18506+P18508+P19969+P20236+P23574+P23576+P28471+P28473+P30191+P62813+P63079+P63138+Q91ZM7+Q9ES14); assay: Shift in the affinity of [35S]TBPS for the chloride channel of GABAA receptor complex in the presence and absence of compound; type: protein-complex assay
[5] = organism: Rattus norvegicus; assay: Chloride ion influx in rat cerebrocortical membranes; type: functional
[6] = tested on: Rattus norvegicus; assay: The compound was tested for antagonistic activity against metrazole induced convulsions in rats, after ip administration; type: functional
[7] = tested on: Rattus norvegicus; assay: The compound was tested for antagonistic activity against metrazole induced convulsions in rats after ip administration; type: functional
[8] = target: GABA A receptor alpha-6/beta-2/gamma-2 (Homo sapiens, UniProt P18507+P47870+Q16445); assay: Displacement of [3H]-Ro- 15-4513 from alpha-6-beta-2-gamma-2 GABA-A receptor subunits expressed in Sf9 cell membranes
Outline: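 Sf-9 cells infected with baculovirus carrying α6, β2 and γ2 cDNAs, harvested 60 h postinfection; membranes stored at -80 °C in 300 mM sucrose, 5 mM Tris/HCl pH 7.5, 20% glycerol. 50 µg membrane protein with 6 nM [3H]Ro 15-4513 and six test concentrations in normal saline, 60 min at 4 °C; filtered, washed, scintillation counted.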

[9] = target: T1, GABA-A receptor; anion channel (Rattus norvegicus); assay: Inhibition of [35S]TBPS binding to GABA-A receptor complex; type: protein-complex assay

GABA A receptor alpha-6/beta-2/gamma-2, sequence (P47870 whole entry): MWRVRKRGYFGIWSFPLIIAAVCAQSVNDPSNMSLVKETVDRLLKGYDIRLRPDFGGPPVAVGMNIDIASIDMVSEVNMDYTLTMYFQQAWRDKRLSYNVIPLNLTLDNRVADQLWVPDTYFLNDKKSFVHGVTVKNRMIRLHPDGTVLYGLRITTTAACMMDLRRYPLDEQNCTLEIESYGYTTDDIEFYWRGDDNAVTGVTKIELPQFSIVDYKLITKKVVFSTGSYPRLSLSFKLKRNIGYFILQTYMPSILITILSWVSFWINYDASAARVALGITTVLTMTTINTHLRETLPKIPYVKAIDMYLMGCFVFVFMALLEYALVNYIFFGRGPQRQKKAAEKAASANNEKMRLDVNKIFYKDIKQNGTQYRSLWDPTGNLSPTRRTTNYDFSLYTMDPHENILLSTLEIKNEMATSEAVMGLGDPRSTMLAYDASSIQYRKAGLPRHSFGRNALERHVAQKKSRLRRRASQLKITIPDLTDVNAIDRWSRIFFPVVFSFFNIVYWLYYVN
GABA A receptor alpha-6/beta-2/gamma-2, sequence (P18507 whole entry): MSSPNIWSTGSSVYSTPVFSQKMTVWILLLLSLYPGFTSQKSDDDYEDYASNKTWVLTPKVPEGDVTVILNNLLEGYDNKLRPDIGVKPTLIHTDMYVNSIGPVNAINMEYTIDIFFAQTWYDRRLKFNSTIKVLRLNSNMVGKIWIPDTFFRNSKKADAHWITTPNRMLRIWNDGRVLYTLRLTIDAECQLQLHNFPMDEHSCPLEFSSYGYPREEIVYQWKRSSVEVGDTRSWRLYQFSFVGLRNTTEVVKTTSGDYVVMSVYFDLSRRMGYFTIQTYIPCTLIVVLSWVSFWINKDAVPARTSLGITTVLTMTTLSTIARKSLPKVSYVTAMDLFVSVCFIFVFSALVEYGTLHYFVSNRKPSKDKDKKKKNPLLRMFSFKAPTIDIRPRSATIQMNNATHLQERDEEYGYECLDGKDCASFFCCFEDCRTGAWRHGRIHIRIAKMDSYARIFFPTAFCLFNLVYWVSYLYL
GABA A receptor alpha-6/beta-2/gamma-2, sequence (Q16445 whole entry): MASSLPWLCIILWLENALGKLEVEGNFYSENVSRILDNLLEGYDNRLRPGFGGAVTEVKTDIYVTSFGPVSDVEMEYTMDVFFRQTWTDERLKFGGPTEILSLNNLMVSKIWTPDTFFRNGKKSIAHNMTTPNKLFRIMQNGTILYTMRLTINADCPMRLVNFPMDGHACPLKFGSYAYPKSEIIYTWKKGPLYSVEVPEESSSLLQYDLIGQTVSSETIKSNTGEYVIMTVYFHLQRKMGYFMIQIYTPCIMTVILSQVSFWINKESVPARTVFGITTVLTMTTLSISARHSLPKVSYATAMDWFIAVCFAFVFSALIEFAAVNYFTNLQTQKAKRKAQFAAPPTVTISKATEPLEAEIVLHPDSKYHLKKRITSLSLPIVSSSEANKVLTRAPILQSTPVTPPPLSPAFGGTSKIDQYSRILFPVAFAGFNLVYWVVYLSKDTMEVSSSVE

SMILES | Ki [1] [nM] | Ki [2] [nM] | Ki [3] [nM] | TBPS shift [4] | Chlorine uptake [5] | ED50 [6] [mg/kg] | ED50 [7] [mg/kg] | Ki [8] [nM] | TBPS shift [9]
O=C(c1ccccc1)N1Cc2c(-c3noc(C4CC4)n3)ncn2-c2cccc(F)c21 | 0.77 | 0.3 | 681 | 0.87 | 0.9 | 25 | – | – | –
CC(=O)N1Cc2c(-c3noc(C4CC4)n3)ncn2-c2ccccc21 | 1.5 | 2.7 | 124 | 0.9 | – | – | 35 | – | –
CN1C(=O)CN=C(c2ccccc2)c2cc(Cl)ccc21 [DIAZEPAM] | – | – | – | – | 1 | 0.5 | – | > 7000 | –
CC(C)(C)OC(=O)c1ncn2c1CN(C(=O)c1ccccc1Cl)c1ccccc1-2 | 4 | – | – | 0.2 | -0.15 | – | > 50 | – | –
CC(C)(C)OC(=O)c1ncn2c1C1CCC(=O)N1c1ccccc1-2 (stereo not given) | 0.76 | 0.4 | 13.2 | – | – | – | > 50 | – | 0.06
O=C1CC[C@@H]2c3c(-c4noc(C5CC5)n4)ncn3-c3ccccc3N12 | 0.65 | – | – | 0.9 | – | – | 1.9 | – | –
CC(=O)N1Cc2c(-c3noc(C4CC4)n3)ncn2-c2ccc(F)cc21 | 0.69 | 0.6 | 81 | 1.11 | – | – | – | – | –
CC(C)(C)OC(=O)c1ncn2c1CN(C(=O)OC(C)(C)C)c1ccccc1-2 | 5.1 | – | – | 0.45 | 0.14 | – | – | – | –
O=C(c1ccccc1)N1Cc2c(-c3noc(C4CC4)n3)ncn2-c2ccc(F)cc21 | 0.58 | 0.4 | > 10000 | 0.98 | 0.67 | – | – | – | –
O=C1CC[C@H]2c3c(-c4noc(C5CC5)n4)ncn3-c3ccccc3N12 | 0.62 | – | – | 1.05 | – | – | 1.1 | – | –
CC(=O)N1Cc2c(-c3nc(C4CC4)no3)ncn2-c2ccccc21 | 6.6 | – | – | 0.7 | 0.6 | – | 42 | – | –
CC(C)OC(=O)N1c2ccccc2-n2cnc(-c3noc(C4CC4)n3)c2C1(C)C | 6.7 | – | – | 1.2 | 0.7 | – | 3.7 | – | –
CC(=O)N1Cc2c(-c3noc(C4CC4)n3)ncn2-c2cccc(F)c21 | – | 0.8 | 107 | – | – | – | – | – | –
O=C(c1ccccc1)N1Cc2c(-c3noc(C4CC4)n3)ncn2-c2ccccc21 | 4.3 | 0.3 | 1140 | 0.5 | – | – | – | – | –
Cc1ccc(-c2nc3ccc(C)cn3c2CC(=O)N(C)C)cc1 [ZOLPIDEM] | – | – | – | – | – | – | 4.4 | – | –
CC(C)(C)OC(=O)N1Cc2c(-c3noc(C4CC4)n3)ncn2-c2ccccc21 | 1.9 | – | – | 2.9 | – | – | 0.06 | – | –
COC(=O)N1c2ccccc2-n2cnc(-c3noc(C4CC4)n3)c2C1(C)C | 6.8 | – | – | 1.04 and 0.8 | 1.18 and 0.4 | – | > 50 | – | –
CCOC(=O)c1ncn2c1CN(C)C(=O)c1cc(N=[N+]=[N-])ccc1-2 [Ro-154513] | – | 15 | – | – | – | – | – | 5.4 | –
O=C1CCC2c3c(-c4noc(C5CC5)n4)ncn3-c3ccccc3N12 (stereo not given) | 0.87 | – | – | 1.15 | 0.29 | – | – | – | –
O=C(c1ccccc1Cl)N1Cc2c(-c3noc(C4CC4)n3)ncn2-c2ccccc21 | 1.4 | – | – | 0 | 0.28 | – | > 50 | – | –
CC(=O)N1Cc2c(C(=O)OC(C)(C)C)ncn2-c2ccccc21 | – | – | – | -0.06 | 0 | – | – | – | –
CC(=O)N1c2ccccc2-n2cnc(-c3noc(C4CC4)n3)c2C1(C)C | 4.8 | – | – | 0.7 | – | – | 30 | – | –
O=C1OCC2c3c(-c4noc(C5CC5)n4)ncn3-c3ccccc3N12 (stereo not given) | 2.4 | – | – | 0.96 | 0.5 | – | – | – | –
